The text below walks through data of PMC3578163 (Chemical research in toxicology, 2013).

Read-outs that look alike come from different tables or passages of the source. A value given as a limit tells only on which side of the number the result lay.

For assay [1], the target named is T1, hpol ι^26–446 (Homo sapiens, UniProt Q9UNA4).
T1 sequence (Q9UNA4 26-446): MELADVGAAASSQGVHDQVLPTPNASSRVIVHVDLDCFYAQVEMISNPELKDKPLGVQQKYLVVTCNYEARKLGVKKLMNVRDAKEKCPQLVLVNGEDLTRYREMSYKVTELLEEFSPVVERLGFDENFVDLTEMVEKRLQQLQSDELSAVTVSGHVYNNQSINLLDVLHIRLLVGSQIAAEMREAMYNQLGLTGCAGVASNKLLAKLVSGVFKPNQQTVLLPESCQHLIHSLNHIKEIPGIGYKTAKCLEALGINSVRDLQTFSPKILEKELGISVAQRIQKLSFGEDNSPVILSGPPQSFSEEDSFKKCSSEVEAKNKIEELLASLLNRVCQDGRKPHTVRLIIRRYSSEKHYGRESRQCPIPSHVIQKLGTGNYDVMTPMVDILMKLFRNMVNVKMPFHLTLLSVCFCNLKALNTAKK
In words: polymerase-catalyzed primer extension. The format is biochemical. The note with it: read-out: IC50 for inhibition of DNA polymerase activity; all four dNTPs 0.25 mM, MgCl2 5 mM; 20 nM enzyme, 200 nM DNA, 37 °C.

Assay [2] concerns the target T1, hpol ι^26–446. The format is binding. The note with it: for Kd: read-out: Kd,DNA (polymerase binding to primer-template DNA). The method, boiled down: (§1)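 Recombinant human polymerase (His/GST-tagged, expressed in E. coli BL21(DE3), tags cleaved) titrated into 2 nM FAM-labelled 13/18-mer primer-template at 25 °C. Buffer: 50 mM HEPES pH 7.5, 10 mM KOAc, 10 mM MgCl₂, 0.1 mM ZnCl₂, 0.1 mM EDTA, 10% DMSO, 0.1 mg/mL BSA. MK886 at 0–250 μM, with DMSO as control. Polarization read at ex 485/em 525 nm. Kd fitted with total DNA held constant.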

Assay [3] has as its system COX1. The note with it: read-out: IC50 value for COX1 inhibition; in vitro activity assays; cited from earlier work.
The test system of assay [4] is peroxisome proliferator activated receptor alpha (PPARα). The note with it: FLAP-independent inhibition of PPARα; cited from earlier work.
In assay [5] the target is T1, hpol ι^26–446. The format is biochemical. Conditions: for kcat: dTTP. The method, boiled down:
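Tripartite substrate built by annealing an unlabelled 19-mer primer, a TAMRA-labelled 10-mer reporter and a BHQ2-labelled 29-mer template (1.4:1:1.5); 50 nM substrate used. Enzyme at 5 nM in 50 mM Tris-HCl pH 8.0, 0.01% Tween-20, 2 mM DTT, 40 mM KCl, 0.25 mM MnCl₂, 25 °C. Inhibitor or DMSO present; dTTP 1–200 μM. Fluorescence (ex 525/em 598 nm) read continuously up to 60 min. Linear-phase velocities fitted to a hyperbola.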

Assay [6] addresses T2, hpol ι^1–446 (Homo sapiens, UniProt Q9UNA4).
T2 sequence (Q9UNA4 1-446): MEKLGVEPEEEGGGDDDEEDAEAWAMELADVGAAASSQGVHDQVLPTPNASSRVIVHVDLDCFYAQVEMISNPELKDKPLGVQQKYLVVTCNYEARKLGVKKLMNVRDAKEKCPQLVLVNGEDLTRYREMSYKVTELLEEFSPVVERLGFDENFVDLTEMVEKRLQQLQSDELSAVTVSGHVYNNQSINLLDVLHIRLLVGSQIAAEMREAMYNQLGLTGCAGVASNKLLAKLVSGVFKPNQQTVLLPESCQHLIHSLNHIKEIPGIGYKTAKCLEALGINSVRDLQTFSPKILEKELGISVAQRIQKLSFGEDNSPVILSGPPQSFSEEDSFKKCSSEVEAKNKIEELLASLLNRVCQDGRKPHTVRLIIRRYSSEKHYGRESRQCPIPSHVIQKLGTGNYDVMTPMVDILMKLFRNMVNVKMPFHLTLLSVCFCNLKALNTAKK
In words: polymerase-catalyzed primer extension. The format is biochemical. Conditions: read-out: IC50 for inhibition of DNA polymerase activity; all four dNTPs 0.25 mM, MgCl2 5 mM; 20 nM enzyme, 200 nM DNA, 37 °C.

Assay [7] deals with T3, hpol κ^19–526 (Homo sapiens, UniProt Q9UBT6).
T3 sequence (Q9UBT6 19-526): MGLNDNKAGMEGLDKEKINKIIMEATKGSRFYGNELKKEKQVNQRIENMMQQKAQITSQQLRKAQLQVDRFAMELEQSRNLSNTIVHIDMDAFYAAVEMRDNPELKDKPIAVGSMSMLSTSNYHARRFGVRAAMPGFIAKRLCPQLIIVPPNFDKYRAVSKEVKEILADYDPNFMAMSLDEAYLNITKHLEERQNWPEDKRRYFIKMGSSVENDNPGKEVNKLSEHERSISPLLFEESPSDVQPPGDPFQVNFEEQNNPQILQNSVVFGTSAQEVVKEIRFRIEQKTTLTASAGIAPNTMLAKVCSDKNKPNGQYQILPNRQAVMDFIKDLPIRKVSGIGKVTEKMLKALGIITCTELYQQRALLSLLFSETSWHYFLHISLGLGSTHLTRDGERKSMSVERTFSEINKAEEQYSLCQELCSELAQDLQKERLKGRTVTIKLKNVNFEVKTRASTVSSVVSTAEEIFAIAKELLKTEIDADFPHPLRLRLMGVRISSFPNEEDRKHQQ
As to the kind of experiment: polymerase-catalyzed primer extension. The format is biochemical. Conditions: read-out: IC50 for inhibition of DNA polymerase activity; five-minute time point; all four dNTPs 0.25 mM, MgCl2 5 mM; 20 nM enzyme, 200 nM DNA, 37 °C.

Assay [8] concerns the target T3, hpol κ^19–526. The format is binding. The note with it: for Kd: read-out: Kd,DNA (polymerase binding to primer-template DNA). The method, boiled down:
as §1

Consider `CC(C)c1ccc2c(c1)c(SC(C)(C)C)c(CC(C)(C)C(=O)O)n2Cc1ccc(Cl)cc1` [MK886, 3-[1-(4-chlorobenzyl)-3-t-butyl-thio-5-isoproylindol-2-yl]-2,2-dimethylpropanoic acid], for which the IC50 in assay [1] was 8200 ± 600 nM; in assay [3] it was 8000 nM; in assay [6], 15100 ± 2100 nM; in assay [7], 63800 ± 1700 nM. Also, the “change in the affinity for DNA relative to the DMSO control” value in assay [2] (10 μM MK886) was “no observed change”. For the same compound, the “fold increase in the Kd,DNA” value in assay [2] (MK886 at or above 100 μM) is recorded as more than 2 fold. Besides, the dissociation constant (Kd) in assay [2] (100 μM MK886) is 18.8 ± 2.7 nM; in assay [2] (150 μM MK886) it was 16.4 ± 2.1 nM; in assay [2] (250 μM MK886) it was 38.8 ± 17.1 nM; in assay [8] (25 μM MK886) it was 26 ± 9.1 nM; in assay [8] (50 μM MK886), 24.1 ± 9.4 nM; in assay [8] (100 μM MK886), 31.3 ± 12.1 nM. For the same compound, the results for the dissociation constant (Kd) in assay [8] (150 μM MK886) and in assay [8] (250 μM MK886) were 70.4 ± 15.7 nM and 67.9 ± 17.1 nM, respectively. The “concentration at which apoptosis is induced” value in assay [4] is “above 10 μM”. Moreover, the kcat came to 0.0733 ± 0.0017 s⁻¹ in assay [5] (20 μM MK886, fluorescence-based assay); 0.0717 ± 0.0017 s⁻¹ in assay [5] (40 μM MK886, fluorescence-based assay); 0.0683 ± 0.0033 s⁻¹ in assay [5] (60 μM MK886, fluorescence-based assay). Besides, the figures for the “Fold decrease in kcat/KM,dNTP” value in assay [5] (20 μM MK886 vs no inhibitor), in assay [5] (40 μM MK886 vs no inhibitor) and in assay [5] (60 μM MK886 vs no inhibitor) were 1.6, 2.1 and 2.4, respectively. Besides, the “mechanism of inhibition of DNA polymerase activity” value in assay [5] (fluorescence-based assay, diminished kcat and increased KM,dNTP) is “mixed-type inhibition”. Moreover, the “change in binding affinity for hpol κ relative to that observed for hpol ι^26–446” value in assay [8] (hpol κ vs hpol ι^26–446) was ~ 2 fold.
